Source: ChEMBL document CHEMBL1144182, “Antimicrobial and cytotoxic arylazoenamines. Part III: antiviral activity of selected classes of arylazoenamines” (Bioorg Med Chem, 2008)
The source made the active and inactive calls. How the calls were made is not given here.

Columns and labels:
[1] = Cytotoxicity against mock-infected african green monkey Vero76 cells assessed as reduction in cell viability after 96 hrs by MTT assay; assay type: cell-based, Vero; details: chlorocebus sabaeus
[2] = Cytotoxicity against mock-infected MDBK cells assessed as reduction in cell viability after 96 hrs by MTT assay; assay type: cell-based, Bos taurus; details: cattle
How it was run: (§1)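 Cytotoxicity run in parallel with the antiviral assays. MDBK seeded at 6 × 10^5 and BHK at 1 × 10^6 cells/mL in maintenance medium with or without serial compound dilutions. Incubated 48–96 h at 37 °C, 5% CO2, then viability read by MTT. CC50 is the concentration reducing mock-infected cell viability by 50%.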

[3] = test system: Vesicular stomatitis virus; assay: Antiviral activity against VSV infected in Vero76 cells assessed as reduction in virus plaque formation after 4 days by MTT assay; assay type: functional, organism-based; details: Vero 76
[4] = test system: Bovine viral diarrhea virus 1; assay: Antiviral activity against BVDV infected in MDBK cells assessed as protection against virus-induced cytopathogenicity after 4 days by MTT assay; assay type: functional, organism-based; details: Bovine viral diarrhea virus isolates and strains, 96 h
How it was run: (§2)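 MDBK (BVDV) or BHK-21 (YFV) cells were seeded at 3 × 10^4 or 5 × 10^4 cells/well respectively and grown overnight to confluent monolayers at 37 °C in 5% CO2. Monolayers were infected at m.o.i. 0.01 in serum-free medium. After 1 h, MEM Earle's with 1% FCS was added, with or without serial compound dilutions. After 3–4 days at 37 °C, viability was read by MTT. EC50 was taken as 50% protection from virus-induced cytopathogenicity.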

Coxsackievirus B2 = assay: Antiviral activity against CVB2 infected in Vero76 cells assessed as reduction in virus plaque formation after 4 days by MTT assay; assay type: functional, organism-based; details: Enterovirus B, Vero 76, 96 h
Poliovirus 1 = assay: Antiviral activity against Sb1 virus infected in Vero76 cells assessed as reduction in virus plaque formation after 4 days by MTT assay; assay type: functional, organism-based; details: Enterovirus C, Sabin, Vero 76, 96 h
[5] = Cytotoxicity against mock-infected human MT4 cells assessed as reduction in cell viability after 96 hrs by MTT assay; assay type: cell-based
How it was run: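 Exponentially growing MT-4 cells seeded at 1 × 10^5 cells/mL in RPMI-1640 with 10% FCS, penicillin and streptomycin, with or without serial compound dilutions. Incubated at 37 °C, 5% CO2; viability read by MTT after 96 h. CC50 is the concentration reducing mock-infected cell viability by 50%.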

Vaccinia virus = assay: Antiviral activity against VV infected in Vero76 cells assessed as reduction in virus plaque formation after 4 days by MTT assay; assay type: functional, organism-based; details: Orthopoxvirus vaccinia; Vero 76
Yellow fever virus = assay: Antiviral activity against YFV infected in BHK21 cells assessed as protection against virus-induced cytopathogenicity after 4 days by MTT assay; assay type: functional, organism-based; details: BHK-21, 96 h; how it was run: as §2
[6] = test system: Respiratory syncytial virus; assay: Antiviral activity against RSV infected in Vero76 cells assessed as reduction in virus plaque formation after 4 days by MTT assay; assay type: functional, organism-based; details: human respiratory syncytial virus, Vero 76, 96 h
[7] = Cytotoxicity against mock-infected BHK cells assessed as reduction in cell viability after 96 hrs by MTT assay; assay type: cell-based, Mesocricetus auratus; details: hamster; how it was run: as §1
[8] = test system: Human immunodeficiency virus 1; assay: Antiviral activity against HIV1 infected in MT4 cells assessed as virus-induced cytopathogenicity after 4 days; assay type: functional, organism-based

CN1C=C(/N=N/c2ccc(F)cc2)CCC1
CC50 at 96 h [1]: 77 µM | CC50 at 96 h [2]: 48 µM | Activity [3]: inactive | EC50 [4]: > 48 µM | EC50 (Coxsackievirus B2): 53 µM | EC50 (Poliovirus 1): > 77 µM | CC50 at 96 h [5]: ≥ 100 µM | Activity (Vaccinia virus): inactive | EC50 (Yellow fever virus): > 90 µM | EC50 [6]: 30 µM | CC50 at 96 h [7]: 90 µM | Activity [8]: inactive

CN1CCC/C1=C\N=N\c1cccc(C(F)(F)F)c1
CC50 at 96 h [1]: > 100 µM | CC50 at 96 h [2]: 90 µM | Activity [3]: inactive | EC50 [4]: 21 µM | EC50 (Coxsackievirus B2): > 100 µM | EC50 (Poliovirus 1): > 100 µM | CC50 at 96 h [5]: 49 µM | Activity (Vaccinia virus): inactive | EC50 (Yellow fever virus): > 50 µM | EC50 [6]: > 100 µM | CC50 at 96 h [7]: 50 µM | Activity [8]: inactive

O=c1cnn([C@@H]2O[C@H](CO)[C@@H](O)[C@H]2O)c(=O)[nH]1 [6-AZAURIDINE]
CC50 at 96 h [1]: 20 µM | CC50 at 96 h [2]: > 100 µM | EC50 [4]: > 100 µM | EC50 (Coxsackievirus B2): > 20 µM | EC50 (Poliovirus 1): > 20 µM | CC50 at 96 h [5]: 2 µM | EC50 (Yellow fever virus): 26 µM | EC50 [6]: 1.2 µM | CC50 at 96 h [7]: > 100 µM

Cc1ccc(/N=N/C=C2\CCCN2Cc2ccccc2)cc1
CC50 at 96 h [1]: 50 µM | CC50 at 96 h [2]: 22 µM | Activity [3]: inactive | EC50 [4]: > 22 µM | EC50 (Coxsackievirus B2): 8 µM | EC50 (Poliovirus 1): > 50 µM | CC50 at 96 h [5]: 10 µM | Activity (Vaccinia virus): inactive | EC50 (Yellow fever virus): > 25 µM | EC50 [6]: > 50 µM | CC50 at 96 h [7]: 25 µM | Activity [8]: inactive

COc1ccc(/N=N/C=C2\CCCN2C)cc1
CC50 at 96 h [1]: 100 µM | CC50 at 96 h [2]: 67 µM | Activity [3]: inactive | EC50 [4]: 18 µM | EC50 (Coxsackievirus B2): 5 µM | EC50 (Poliovirus 1): > 100 µM | CC50 at 96 h [5]: > 100 µM | Activity (Vaccinia virus): inactive | EC50 (Yellow fever virus): > 77 µM | EC50 [6]: > 100 µM | CC50 at 96 h [7]: 77 µM | Activity [8]: inactive

FC(F)(F)c1cc(/N=N\C2=C3CCCCN3CCC2)ccc1Cl
CC50 at 96 h [1]: > 100 µM | CC50 at 96 h [2]: 35 µM | Activity [3]: inactive | EC50 [4]: > 35 µM | EC50 (Coxsackievirus B2): 64 µM | EC50 (Poliovirus 1): > 100 µM | CC50 at 96 h [5]: 19 µM | Activity (Vaccinia virus): inactive | EC50 (Yellow fever virus): > 41 µM | EC50 [6]: > 100 µM | CC50 at 96 h [7]: 41 µM | Activity [8]: inactive

CN1CCC/C1=C\N=N\c1cccc(Br)c1
CC50 at 96 h [1]: 80 µM | CC50 at 96 h [2]: 52 µM | Activity [3]: inactive | EC50 [4]: 9 µM | EC50 (Coxsackievirus B2): 16 µM | EC50 (Poliovirus 1): > 80 µM | CC50 at 96 h [5]: 55 µM | Activity (Vaccinia virus): inactive | EC50 (Yellow fever virus): 7 µM | EC50 [6]: > 80 µM | CC50 at 96 h [7]: 41 µM | Activity [8]: inactive

CN1CCC/C1=C\N=N\c1ccc(F)cc1
CC50 at 96 h [1]: 75 µM | CC50 at 96 h [2]: 59 µM | Activity [3]: inactive | EC50 [4]: 18 µM | EC50 (Coxsackievirus B2): > 75 µM | EC50 (Poliovirus 1): > 75 µM | CC50 at 96 h [5]: 100 µM | Activity (Vaccinia virus): inactive | EC50 (Yellow fever virus): 36 µM | EC50 [6]: 12 µM | CC50 at 96 h [7]: 80 µM | Activity [8]: inactive

C[C@@]1(O)[C@H](O)[C@@H](CO)O[C@H]1n1cnc2c(=O)[nH]c(N)nc21 [2'-B-METHYL-GUANOSINE]
CC50 at 96 h [1]: > 100 µM | CC50 at 96 h [2]: > 100 µM | EC50 [4]: 1.7 µM | EC50 (Coxsackievirus B2): 20 µM | EC50 (Poliovirus 1): > 100 µM | CC50 at 96 h [5]: > 100 µM | EC50 (Yellow fever virus): 1 µM | EC50 [6]: > 100 µM | CC50 at 96 h [7]: 90 µM

CN1C=C(/N=N/c2cccc(Br)c2)CCC1
CC50 at 96 h [1]: > 100 µM | CC50 at 96 h [2]: > 100 µM | Activity [3]: inactive | EC50 [4]: 19 µM | EC50 (Coxsackievirus B2): 27 µM | EC50 (Poliovirus 1): > 100 µM | CC50 at 96 h [5]: > 100 µM | Activity (Vaccinia virus): inactive | EC50 [6]: 18 µM | CC50 at 96 h [7]: > 100 µM | Activity [8]: inactive

CN1C=C(/N=N/c2ccc(Cl)c(C(F)(F)F)c2)CCC1
CC50 at 96 h [1]: 90 µM | CC50 at 96 h [2]: 28 µM | Activity [3]: inactive | EC50 (Coxsackievirus B2): 34 µM | EC50 (Poliovirus 1): > 90 µM | CC50 at 96 h [5]: 62 µM | Activity (Vaccinia virus): inactive | EC50 (Yellow fever virus): > 44 µM | EC50 [6]: > 90 µM | CC50 at 96 h [7]: 44 µM | Activity [8]: inactive
